The text below walks through data of ChEMBL document CHEMBL1133751, “Design, synthesis, and biological evaluation of tricyclic nucleosides (dimensional probes) as analogues of certain antiviral polyhalogenated benzimidazole ribonucleosides” (J Med Chem, 2000).

A short description of test [1]: Compound was tested for the inhibition of KB cell growth in quadruplicate wells. The test is classed as functional, cell-based. The conditions noted are these: Homo sapiens. In outline: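 KB cells grown through two population doublings with compound in quadruplicate wells. Growth quantified by crystal violet staining and spectrophotometric reading of eluted dye. IC50 from linear regression of percent inhibition against log concentration.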

In test [2] the test system is HFF. Briefly: Visual cytotoxicity against stationary human foreskin fibroblasts (HFF) cells at the time of HCMV plaque enumeration. The test is classed as functional, cell-based. The gist of the method: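 Stationary HFF monolayers in the uninfected wells of the HCMV plaque assay inspected microscopically for cytotoxicity. Compounds in growth medium at 4–8 concentrations. IC50 from linear regression of percent inhibition against log concentration.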

The subject of test [3] is HFF. Briefly: Antiviral activity against towne strain HCMV was determined by plaque reduction assay in duplicate wells using HFF cells. In kind it is functional, cell-based. The conditions noted are these: Homo sapiens. In outline:
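HFF monolayers in 24-well dishes infected with about 100 PFU Towne HCMV (plaque-purified isolate P0) per cm2. Compounds in growth medium added to duplicate wells at 4–8 concentrations. Plaques scored. IC50 from linear regression of percent inhibition against log drug concentration.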
For orientation: In a plaque reduction assay, fewer plaques than in the control indicate reduced infectivity or spread.

Test [4] has as its system Human alphaherpesvirus 1. The experiment in a line: Antiviral activity against HSV-1 (herpes simplex virus), determined by ELISA in quadruplicate wells using BSC-1 cells. In kind it is functional, organism-based. The conditions noted are these: Human alphaherpesvirus 1, BSC-1. The gist of the method:
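KOS strain HSV-1 at 100 PFU/well added with selected drug concentrations in quadruplicate to 96-well dishes seeded with 10 000 BSC-1 cells/well and incubated overnight. Virus detected by ELISA. IC50 from linear regression of percent inhibition vs log concentration. Average of 2–3 separate experiments.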

For test [5], the system named is HFF. Briefly: Antiviral activity against towne strain HCMV was determined by yield reduction assay in duplicate wells using HFF cells. In kind it is functional. The conditions noted are these: Homo sapiens. The gist of the method:
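HFF cells plated in 96-well dishes and incubated overnight. Inoculated with Towne HCMV at MOI 0.5–1 PFU/cell, then drug added, in duplicate wells. Progeny virus yield measured. IC90 from the linear portion of log–log regression of yield versus drug concentration.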

`OC[C@H]1OC(n2cnc3nc4cc(Cl)c(Cl)cc4nc32)[C@H](O)[C@@H]1O` (stereo partly specified): the IC50 (commonly the concentration needed to halve the response being measured) in test [1] was above 100 µM; in test [2], 45 µM; in test [3], 32 µM; in test [4], above 100 µM.

For `OC[C@H]1OC(n2c(NC3CC3)nc3nc4cc(Cl)c(Cl)cc4nc32)[C@H](O)[C@@H]1O` (stereo partly specified), the IC50 in test [1] is 90 µM; in test [2] it was above 100 µM; in test [3] it was 32 µM; in test [4] it was above 100 µM.

`CC(C)Nc1nc2cc3cc(Cl)c(Cl)cc3nc2n1C1O[C@H](CO)[C@@H](O)[C@H]1O` (stereo partly specified): the IC50 was 90 µM in test [1], 32 µM in test [2], 32 µM in test [3] and above 100 µM in test [4].

In the case of `CC(C)Nc1nc2nc3cc(Cl)c(Cl)cc3nc2n1C1O[C@H](CO)[C@@H](O)[C@H]1O` (stereo partly specified), the IC50 in test [1] turned out to be 70 µM; in test [2], 100 µM; in test [3], 32 µM; in test [4], 100 µM.

For the molecule `OC[C@H]1OC(n2c(NC3CC3)nc3cc4cc(Cl)c(Cl)cc4nc32)[C@H](O)[C@@H]1O` (stereo partly specified), the IC50 in test [1] was 100 µM; in test [2], above 100 µM; in test [3], above 100 µM; in test [4], above 100 µM.

Take `OC[C@H]1O[C@@H](n2cnc3cc(Cl)c(Cl)cc32)[C@H](O)[C@@H]1O` [DICHLORORIBOBENZIMIDAZOLE]: the IC50 worked out at 36 µM in test [1], 42 µM in test [3] and 30 µM in test [4]. The IC90 (commonly the concentration needed for an effect of 90%) in test [5] amounted to 19 µM.

On to `OC[C@H]1OC(n2c(Cl)nc3cc4cc(Cl)c(Cl)cc4nc32)[C@H](O)[C@@H]1O` (stereo partly specified), for which the IC50 was found to be 8 µM in test [1], 18 µM in test [2], 18 µM in test [3] and 90 µM in test [4]. For the same molecule, the IC90 in test [5] stood at 9.2 µM.

In the case of `CC(C)Nc1nc2nc3cc(Cl)c(Cl)cc3cc2n1C1O[C@H](CO)[C@@H](O)[C@H]1O` (stereo partly specified), the IC50 was 90 µM in test [1], 100 µM in test [2], 32 µM in test [3] and above 100 µM in test [4].

For the molecule `OC[C@H]1OC(n2cnc3nc4cc(Cl)c(Cl)cc4cc32)[C@H](O)[C@@H]1O` (stereo partly specified), the IC50 was 85 µM in test [1], above 100 µM in test [2], above 100 µM in test [3] and above 100 µM in test [4]. Moreover, it took 85 µM to reach the 90% level in test [5] (IC90).

`CC(C)Nc1nc2cc3cc(Cl)c(Cl)cc3cc2n1C1O[C@H](CO)[C@@H](O)[C@H]1O` (stereo partly specified): the concentration for half-maximal inhibition (IC50) came to 146 µM in test [1], 32 µM in test [2], 32 µM in test [3] and 80 µM in test [4].

Turning to `OC[C@H]1OC(n2c(Cl)nc3cc4cc(Cl)c(Cl)cc4cc32)[C@H](O)[C@@H]1O` (stereo partly specified), the IC50 turned out to be 19 µM in test [1], 3.2 µM in test [2], 2 µM in test [3] and 26 µM in test [4]. Further, the 90% effect level in test [5] (IC90) was put at 2.3 µM.

As to `OC[C@H]1OC(n2c(SCc3ccccc3)nc3cc4cc(Cl)c(Cl)cc4nc32)[C@H](O)[C@@H]1O` (stereo partly specified), the IC50 in test [1] is above 100 µM; in test [2] it was above 10 µM; in test [3], above 10 µM; in test [4], above 100 µM.

`OC[C@H]1OC(n2cnc3cc4cc(Cl)c(Cl)cc4nc32)[C@H](O)[C@@H]1O` (stereo partly specified): the IC50 in test [1] is above 100 µM; in test [2], above 10 µM; in test [3], above 10 µM; in test [4] it was above 100 µM.

For the molecule `OC[C@H]1OC(n2c(Cl)nc3nc4cc(Cl)c(Cl)cc4cc32)[C@H](O)[C@@H]1O` (stereo partly specified), the IC50 amounted to 11 µM in test [1], 21 µM in test [2], 2 µM in test [3] and 70 µM in test [4]. The molecule also gave an IC90 in test [5] of 45 µM.

As for `OC[C@H]1OC(n2c(SCc3ccccc3)nc3nc4cc(Cl)c(Cl)cc4nc32)[C@H](O)[C@@H]1O` (stereo partly specified), the IC50 in test [1] turned out to be 20 µM; in test [2], 20 µM; in test [3], 4.2 µM; in test [4], 30 µM.

Take `OC[C@H]1OC(n2c(SCc3ccccc3)nc3cc4cc(Cl)c(Cl)cc4cc32)[C@H](O)[C@@H]1O` (stereo partly specified): the IC50 in test [1], in test [2], in test [3] and in test [4] was above 100 µM each time.

Regarding `OC[C@H]1OC(n2c(SCc3ccccc3)nc3nc4cc(Cl)c(Cl)cc4cc32)[C@H](O)[C@@H]1O` (stereo partly specified), the IC50 in test [1] was 40 µM; in test [2] it was 20 µM; in test [3] it was 4.2 µM; in test [4], above 100 µM.

As for `Nc1nc2c(ncn2COC(CO)CO)c(=O)[nH]1` [GANCICLOVIR], the IC50 in test [1] and in test [2] was above 100 µM in each case. For the same molecule, it took 1.6 µM to reach the 90% level in test [5] (IC90).

Regarding `OC[C@H]1O[C@@H](n2c(Cl)nc3cc(Cl)c(Cl)cc32)[C@H](O)[C@@H]1O`, the IC50 was determined as 210 µM in test [1] and 2.9 µM in test [3]. Besides, the 90% effect level in test [5] (IC90) was put at 1.4 µM.

For `OC[C@H]1OC(n2c(NC3CC3)nc3nc4cc(Cl)c(Cl)cc4cc32)[C@H](O)[C@@H]1O` (stereo partly specified), the IC50 in test [1], in test [2], in test [3] and in test [4] was above 100 µM in each case.

On to `OC[C@H]1OC(n2cnc3cc4cc(Cl)c(Cl)cc4cc32)[C@H](O)[C@@H]1O` (stereo partly specified), for which the IC50 in test [1], in test [2], in test [3] and in test [4] was above 100 µM each time. Also, the IC90 in test [5] is 17 µM.

As to `OC[C@H]1OC(n2c(NC3CC3)nc3cc4cc(Cl)c(Cl)cc4cc32)[C@H](O)[C@@H]1O` (stereo partly specified), the IC50 in test [1] was 55 µM; in test [2] it was 32 µM; in test [3] it was 32 µM; in test [4] it was 80 µM.
